Results as given in ChEMBL document CHEMBL1145990, “Synthesis and in vitro antitumor activity of phenanthrolin-7-one derivatives, analogues of the marine pyridoacridine alkaloids ascididemin and meridine: structure-activity relationship” (J Med Chem, 2003).

Experiments:
A-427 = experiment: In vitro antitumor effects against human A-427 cell lines.; type: functional, cell-based
In short: (§1)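 Cells grown at 37°C in sealed dishes in MEM with 5% FCS, seeded at 40000 cells/mL and allowed 24 h to plate. Six concentrations from 10 µM to 0.1 nM were tested. Growth was read by MTT reduction to formazan at 570 nm (630 nm reference), in sextuplicate. IC50 is the concentration giving 50% growth inhibition versus control, as the mean of three independent assays.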

A549 = experiment: In vitro antitumor effects against human A-549 cell lines.; type: functional, cell-based; in short: as §1
HCT-15 = experiment: In vitro antitumor effects against human HCT-15 cell lines.; type: functional, cell-based; in short: as §1
J82 = experiment: In vitro antitumor effects against human J82 cell lines.; type: functional, cell-based; in short: as §1
MCF7 = experiment: In vitro antitumor effects against human MCF-7 cell lines.; type: functional, cell-based; in short: as §1
LoVo = experiment: In vitro antitumor effects against human LoVo cell lines.; type: functional, cell-based; in short: as §1
Mus musculus = experiment: Maximum tolerated dose following single i.p. injection to B6D2F1/jico mice.; type: functional
In short: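 Healthy non-tumour-bearing B6D2F1 mice given one acute intraperitoneal dose at 5, 10, 20, 40, 80 or 160 mg/kg. Three mice per dose group. Survival and body weight recorded for up to 28 days after injection. MTD taken as the highest dose tolerable acutely.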

PC-3 = experiment: In vitro antitumor effects against human PC-3 cell lines.; type: functional, cell-based; in short: as §1
SW1088 = experiment: In vitro antitumor effects against human SW 1088 cell lines.; type: functional, cell-based
T-24 = experiment: In vitro antitumor effects against human T24 cell lines.; type: functional, cell-based; in short: as §1
T47D = experiment: In vitro antitumor effects against human T-47D cell lines.; type: functional, cell-based; in short: as §1
U373 MG = experiment: In vitro antitumor effects against human U-373MG cell lines.; type: functional, cell-based, U-373MG ATCC; in short: as §1
U-87 MG = experiment: In vitro antitumor effects against human U87MG cell lines.; type: functional, cell-based, U-87MG ATCC; in short: as §1

Row | SMILES | IC50 (A-427) | IC50 (A549) | IC50 (HCT-15) | IC50 (J82) | IC50 (MCF7) | IC50 (LoVo) | MTD (Mus musculus) | IC50 (PC-3) | IC50 (SW1088) | IC50 (T-24) | IC50 (T47D) | IC50 (U373 MG) | IC50 (U-87 MG)
1 | COc1cnc2c3c(nccc13)-c1cccnc1C2=O | 70 nM | 50 nM | 90 nM | 800 nM | 60 nM | 700 nM | >160 mg/kg | 80 nM | 80 nM | 60 nM | 6000 nM | 70 nM | 50 nM
2 | O=C1c2c(Cl)ccnc2-c2nccc3ccnc1c23 | 700 nM | 800 nM | 1000 nM | 4000 nM | 600 nM | 1000 nM | 20 mg/kg | 5000 nM | 4000 nM | 3000 nM | 1000 nM | 4000 nM | 800 nM
3 | COc1ccnc2c1-c1nccc3ccnc(c13)C2=O | 70 nM | 300 nM | 100 nM | 2000 nM | 200 nM | 300 nM | 5 mg/kg | 900 nM | 2000 nM | 300 nM | 3000 nM | 100 nM | 100 nM
4 | O=C1c2nccc(O)c2-c2nccc3ccnc1c23 | 6000 nM | 6000 nM | 6000 nM | 6000 nM | 5000 nM | 5000 nM | 10 mg/kg | > 10000 nM | 6000 nM | 8000 nM | 6000 nM | 6000 nM | 8000 nM
5 | COc1cnc2c3c(nccc13)-c1ncccc1C2=O | 500 nM | 500 nM | 700 nM | 4000 nM | 400 nM | 5000 nM | >160 mg/kg | 500 nM | 300 nM | 500 nM | 7000 nM | 600 nM | 300 nM
6 | COc1ccnc2c1C(=O)c1ncc(OC)c3ccnc-2c13 | 800 nM | 5000 nM | 3000 nM | 5000 nM | 2000 nM | 800 nM | 80 mg/kg | 800 nM | 3000 nM | 2000 nM | 5000 nM | 2000 nM | 800 nM
7 | CN(C)c1cc(Cl)nc2c1-c1nccc3ccnc(c13)C2=O | 6000 nM | > 10000 nM | 5000 nM | 5000 nM | 6000 nM | 5000 nM | 40 mg/kg | > 10000 nM | 5000 nM | 6000 nM | 4000 nM | 6000 nM | 6000 nM
8 | COc1ccc2c(n1)C(=O)c1nccc3ccnc-2c13 | 6000 nM | 9000 nM | 6000 nM | 5000 nM | 5000 nM | 5000 nM | 40 mg/kg | 6000 nM | 5000 nM | 6000 nM | 6000 nM | 6000 nM | 6000 nM
9 | COc1cnc2c3c(nccc13)-c1c(N(C)C)ccnc1C2=O | 3000 nM | 3000 nM | 3000 nM | 6000 nM | 4000 nM | 3000 nM | >160 mg/kg | 6000 nM | 6000 nM | 5000 nM | 4000 nM | 5000 nM | 3000 nM
10 | COc1ccnc2c1-c1nccc3c(OC)cnc(c13)C2=O | 6 nM | 5 nM | 40 nM | 200 nM | 30 nM | 8 nM | 20 mg/kg | 40 nM | 8 nM | 9 nM | 60 nM | 7 nM | 8 nM
11 | COc1ccc2c(n1)-c1nccc3ccnc(c13)C2=O | 6000 nM | 9000 nM | 6000 nM | 5000 nM | 5000 nM | > 10000 nM | >160 mg/kg | 6000 nM | 5000 nM | 5000 nM | 6000 nM | 5000 nM | 6000 nM
12 | O=C1c2cccnc2-c2nccc3ccnc1c23 | 7000 nM | 800 nM | 900 nM | 5000 nM | 200 nM | 2000 nM | 10 mg/kg | 5000 nM | 4000 nM | 300 nM | 700 nM | 800 nM | 500 nM
13 | CN(C)c1ccnc2c1-c1nccc3ccnc(c13)C2=O | 900 nM | 1000 nM | 2000 nM | 4000 nM | 900 nM | 2000 nM | 10 mg/kg | 4000 nM | 5000 nM | 1000 nM | 4000 nM | 1000 nM | 2000 nM
14 | COc1cc(OC)c2c(n1)C(=O)c1nccc3ccnc-2c13 | 5000 nM | 6000 nM | 5000 nM | 5000 nM | 5000 nM | 4000 nM | 40 mg/kg | 6000 nM | 5000 nM | 6000 nM | 5000 nM | 6000 nM | 5000 nM
15 | COc1ccnc2c1C(=O)c1nccc3ccnc-2c13 | 800 nM | 800 nM | 800 nM | 3000 nM | 600 nM | 900 nM | 10 mg/kg | 600 nM | 900 nM | 700 nM | 400 nM | 800 nM | 4000 nM
16 | O=C1c2ncccc2-c2nccc3ccnc1c23 | 700 nM | 3000 nM | 600 nM | 5000 nM | 600 nM | 2000 nM | 10 mg/kg | 900 nM | 5000 nM | 800 nM | 800 nM | 4000 nM | 6000 nM
17 | COc1ccc2c(n1)C(=O)c1ncc(OC)c3ccnc-2c13 | 500 nM | 800 nM | 600 nM | 8000 nM | 500 nM | 600 nM | >160 mg/kg | 1000 nM | 500 nM | 600 nM | 1000 nM | 800 nM | 700 nM
